Key:
Assay type in all cases: functional, organism-based
Cryptococcus neoformans = experiment: Antifungal activity against Cryptococcus neoformans ATCC 90113 by M27A2 method
Leishmania donovani = experiment: Antileishmanial activity against Leishmania donovani promastigotes after 72 hrs by alamar blue assay
In short: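 L. donovani promastigote culture at 2 × 10^6 cells/mL was exposed to diluted compound in microplate wells and incubated at 26 °C for 72 h. Promastigote growth was read by Alamar blue. Pentamidine and amphotericin B were the reference drugs.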

Staphylococcus aureus [1] = experiment: Antibacterial activity against Staphylococcus aureus ATCC 29213 by CLSI method
Staphylococcus aureus [2] = experiment: Antibacterial activity against methicillin-resistant Staphylococcus aureus ATCC 33591 by CLSI method
In short: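 Methicillin-resistant S. aureus ATCC 33591 tested by a modified CLSI (formerly NCCLS) susceptibility method. Ciprofloxacin was included as the control drug in each assay.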

Row | SMILES | IC50 (Cryptococcus neoformans) | MIC (Cryptococcus neoformans) | IC50 (Leishmania donovani) | IC90 (Leishmania donovani) | IC50 (Staphylococcus aureus [1]) | MIC (Staphylococcus aureus [1]) | IC50 (Staphylococcus aureus [2]) | MIC (Staphylococcus aureus [2])
1 | C=C1CC[C@@H]2C(C)(C)CCC[C@@]2(C)[C@@H]1CC/C(C)=C/C[n+]1cn(C)c2nc[nH]/c(=N\O)c21 | 5.94 mg/L | 10 mg/L | 29.3 mg/L | 34 mg/L | – | – | – | –
2 | CC1=CCC[C@@H]2[C@@](C)(CC/C(C)=C/C[n+]3cn(C)c4nc[nH]/c(=N/O)c43)[C@H](C)CC[C@@]12C [AGELOXIME B] | 4.96 mg/L | 10 mg/L | 28.5 mg/L | 33.2 mg/L | 7.21 mg/L | 10 mg/L | 9.2 mg/L | 20 mg/L

— ChEMBL document CHEMBL2034895, “Antimicrobial metabolites from the Paracel Islands sponge Agelas mauritiana” (J Nat Prod, 2012)
